# Measurements taken from ChEMBL document CHEMBL2331304, “N1,N3-disubstituted uracils as nonnucleoside inhibitors of HIV-1 reverse transcriptase” (Bioorg Med Chem, 2013).
# The source made the active and inactive calls. The calls are words filed in the database; no cut-off is given here.
# Key:
# Human alphaherpesvirus 2 = assay: Antiviral activity against Human herpesvirus 2; format: functional, organism-based
# Outline: (§1)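 Confluent HEL, Vero, HeLa or MDCK monolayers (cell type per virus not specified) were inoculated with 100 CCID50 of virus, with a range of compound concentrations. Strains were HSV-1 KOS and TK− ACV-resistant KOS, HSV-2 Lyons and G, and HCMV AD-169 and Davis. Cytopathicity or plaques were scored once complete in untreated infected controls.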
# [1] = biological target: Human immunodeficiency virus type 1 reverse transcriptase (Human immunodeficiency virus 1, UniProt Q72547, Y181C); assay: Inhibition of HIV1 reverse transcriptase p66/p51 Y181C mutant after 30 mins by liquid scintillation counting
# [2] = Selectivity index, ratio of CC50 for human MT4 cells to EC50 for HIV1 3B infected in human MT4 cells; format: toxicity, cell-based; settings: MT4 cells (uninfected for CC50; HIV-1 3B infected for EC50)
# Human betaherpesvirus 5 [3] = assay: Antiviral activity against HCMV AD169; format: functional, organism-based; settings: Human betaherpesvirus 5, AD169; outline: as §1
# Human alphaherpesvirus 1 = assay: Antiviral activity against Human herpesvirus 1; format: functional, organism-based; outline: as §1
# [4] = tested on: Mammalian orthoreovirus 1; assay: Antiviral activity against Reovirus 1; format: functional, organism-based
# [5] = biological target: Human immunodeficiency virus type 1 reverse transcriptase (Human immunodeficiency virus 1, UniProt Q72547, K103N); assay: Inhibition of HIV1 reverse transcriptase p66/p51 K103N mutant after 30 mins by liquid scintillation counting
# [6] = tested on: Human immunodeficiency virus 1; assay: Antiviral activity against HIV1 3B infected in human MT4 cells assessed as inhibition of virus-induced cytopathic effect after 4 days by MTT assay; format: functional, organism-based; settings: Human immunodeficiency virus 1, 3B, MT4, 96 h
# Outline: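 HIV-1 in MT-4 cells at 1 × 10^5 cells/ml, infected at MOI 0.02 (virus stock titrated as CCID50), then plated immediately onto varying compound concentrations. After 4 days at 37 °C, viable cells counted by MTT.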
# [7] = biological target: Human immunodeficiency virus type 1 reverse transcriptase (Human immunodeficiency virus 1, UniProt Q72547); assay: Non-competitive inhibition of wild type HIV1 reverse transcriptase p66/p51 after 30 mins by liquid scintillation counting
# [8] = biological target: Human immunodeficiency virus type 1 reverse transcriptase (Human immunodeficiency virus 1, UniProt Q72547, K103N/Y181C); assay: Inhibition of HIV1 reverse transcriptase p66/p51 K103N/Y181C mutant after 30 mins by liquid scintillation counting
# [9] = Inhibition of HIV1 reverse transcriptase p66/p51 G190A mutant after 30 mins by liquid scintillation counting; design: species or system Human immunodeficiency virus 1
# Punta Toro virus = assay: Antiviral activity against Punta Toro virus; format: functional, organism-based
# Influenza A virus [10] = assay: Antiviral activity against Influenza A virus H3N2; format: functional, organism-based
# [11] = tested on: Vesicular stomatitis virus; assay: Antiviral activity against Vesicular stomatitis virus; format: functional, organism-based
# Feline coronavirus = assay: Antiviral activity against Feline coronavirus; format: functional, organism-based
# Coxsackievirus B4 = assay: Antiviral activity against Coxsackievirus B4; format: functional, organism-based
# Vaccinia virus = assay: Antiviral activity against Vaccinia virus; format: functional, organism-based; settings: Orthopoxvirus vaccinia
# [12] = biological target: Human immunodeficiency virus type 1 reverse transcriptase (Human immunodeficiency virus 1, UniProt Q72547, V106A); assay: Inhibition of HIV1 reverse transcriptase p66/p51 V106A mutant after 30 mins by liquid scintillation counting
# Sindbis virus = assay: Antiviral activity against Sindbis virus; format: functional, organism-based
# Influenza A virus [13] = assay: Antiviral activity against Influenza A virus H1N1; format: functional, organism-based
# Human respirovirus 3 = assay: Antiviral activity against Parainfluenza virus 3; format: functional, organism-based
# [14] = biological target: Human immunodeficiency virus type 1 reverse transcriptase (Human immunodeficiency virus 1, UniProt Q72547, L100I); assay: Inhibition of HIV1 reverse transcriptase p66/p51 L100I mutant after 30 mins by liquid scintillation counting
# [15] = tested on: Respiratory syncytial virus; assay: Antiviral activity against Respiratory syncytial virus; format: functional, organism-based
# Influenza B virus = assay: Antiviral activity against influenza B virus; format: functional, organism-based
# Human betaherpesvirus 5 [16] = assay: Antiviral activity against HCMV Davis; format: functional, organism-based; settings: Human betaherpesvirus 5, Davis; outline: as §1
# Human alphaherpesvirus 3 = assay: Antiviral activity against Varicella zoster virus; format: functional, organism-based
# Outline: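 VZV strain Oka and the TK− strain 07-1 were inoculated at 20 PFU onto confluent cell monolayers in the presence of varying compound concentrations. Plaque formation was recorded once complete in untreated infected controls.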
# MT4 = assay: Cytotoxicity against human MT4 cells after 4 days by MTT assay; format: cell-based; settings: mt4, 96 h
SMILES,Activity (Human alphaherpesvirus 2),Ki [1] [µM],selectivity ratio [2],IC50 (Human betaherpesvirus 5 [3]) [µM],Activity (Human alphaherpesvirus 1),Activity [4],Ki [5] [µM],EC50 [6] [µM],Ki [7] [µM],Ki [8] [µM],Ki [9] [µM],Activity (Punta Toro virus),Activity (Influenza A virus [10]),Activity [11],Activity (Feline coronavirus),Activity (Coxsackievirus B4),Activity (Vaccinia virus),Ki [12] [µM],Activity (Sindbis virus),Activity (Influenza A virus [13]),further results
O=c1ccn(C/C=C/c2ccccc2)c(=O)n1Cc1cc(Cl)cc(Cl)c1,inactive,43,24,9.4,inactive,inactive,15.5,1.99,0.67,> 100,0.55,inactive,inactive,inactive,inactive,inactive,inactive,11,inactive,inactive,Activity (Human respirovirus 3): inactive; Ki [14]: 0.92 µM; Activity [15]: inactive; Activity (Influenza B virus): inactive; IC50 (Human betaherpesvirus 5 [16]): 12 µM; Activity (Human alphaherpesvirus 3): inactive; CC50 (MT4): 49 µM
Cc1cc(Br)cc(Cn2c(=O)ccn(C/C=C/c3ccccc3)c2=O)c1,inactive,20,73,16,inactive,inactive,6.9,1.36,0.31,85,0.18,inactive,inactive,inactive,inactive,inactive,inactive,2.3,inactive,inactive,Activity (Human respirovirus 3): inactive; Ki [14]: 0.24 µM; Activity [15]: inactive; Activity (Influenza B virus): inactive; IC50 (Human betaherpesvirus 5 [16]): ≥ 20 µM; Activity (Human alphaherpesvirus 3): inactive; CC50 (MT4): 100 µM
